Shown are actives, neighbours in structure and some others; about 1.9% of the full set was active somewhere.
MT stabilizer: microtubule stabilizers in HeLa cells; HeLa tubulin immunostaining HCS, 24 h; share of cells brighter than vehicle mean+2SD; % tubulin-high responders, % at 10 µM; 0.83% of 200,000 active;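 active means plate Z-score above 3 for both tubulin-high and condensed-nucleus cell shares, with cell loss under 80%, at 10 µM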;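 further: anti alpha tubulin signal scored within the nucleus-defined area of each cell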
Furin inhibitor: blocks human furin protease activity. 0.061% of 220,000 active. inhibition, % at 20 µM or 30 µM. purified furin, fluorogenic substrate cleavage. AID 463115; in the data active means inhibition above about 25%
Target sequence (P09958 108-714 limits assumed): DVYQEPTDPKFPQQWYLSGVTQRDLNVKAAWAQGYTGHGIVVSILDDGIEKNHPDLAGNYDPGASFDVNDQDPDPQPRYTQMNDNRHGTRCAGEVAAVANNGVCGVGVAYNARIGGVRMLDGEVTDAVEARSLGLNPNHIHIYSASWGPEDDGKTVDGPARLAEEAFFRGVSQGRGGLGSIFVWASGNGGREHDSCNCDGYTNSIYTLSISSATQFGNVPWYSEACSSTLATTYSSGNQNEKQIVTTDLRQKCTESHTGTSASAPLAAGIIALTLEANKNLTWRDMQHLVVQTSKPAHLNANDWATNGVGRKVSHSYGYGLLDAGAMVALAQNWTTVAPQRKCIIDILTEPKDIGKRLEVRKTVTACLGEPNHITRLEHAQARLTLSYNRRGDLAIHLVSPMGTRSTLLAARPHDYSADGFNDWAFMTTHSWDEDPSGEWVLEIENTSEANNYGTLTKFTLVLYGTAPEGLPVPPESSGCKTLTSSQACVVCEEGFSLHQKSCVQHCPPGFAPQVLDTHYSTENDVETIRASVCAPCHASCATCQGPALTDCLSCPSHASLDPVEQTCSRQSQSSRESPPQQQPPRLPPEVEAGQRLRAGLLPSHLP
HSV replic up: increases HSV replication in cells; 0.005% of 220,000 active; HSV replication augmentation in cells, fold increase; maximum fold increase; in the data active means maximum fold increase above about 1.5; inconclusive means no clear call, values can overlap the other calls; tested in PC3 cells
b-catenin transl: modulators of beta-catenin nuclear translocation; HeLa beta-catenin nuclear translocation, immunofluorescence imaging; 0.3% of 190,000 active; nuclear translocation activity, % at 5 µM; AID 1665;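 active means nuclear translocation activity above 50% at 5 µM, with a well cell count of 50 or more; inconclusive means wells under 50 cells across six images, flagged as toxic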;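 further: per-cell ratio of nuclear to cytoplasmic median beta-catenin stain intensity; plate controls were DMSO negative control for no effect and GSK-3 inhibitor IX positive control for full effect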
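assay system = human HeLa cells, endogenous beta-catenin | times = compound treatment 24 h, 37°C, 5% CO2 | detection = Anti-beta-catenin immunofluorescence on PFA-fixed, Triton-permeabilized cells, DAPI nuclei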
Ins promoter up: MIN6 insulin promoter up-regulation; MIN6 insulin promoter-GFP reporter, high-content imaging; stronger effect = higher value; z-score at 5 µM; 0.3% of 190,000 active;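 active means z-score above 3 at 5 µM with at least 500 cells counted in the well; inconclusive means wells under 500 cells, flagged as cytotoxic or low count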
Autophagy mod: autophagy modulation, high-content screen; calls only at 10 µM (by protocol); AID 463193; MEF GFP-LC3 puncta imaging; test concentration mostly 10 µM; 0.98% of 190,000 active;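 active means percentage of spot-positive cells more than 3 SD above its plate mean, without a fluorescence outlier flag or 80% toxicity; inconclusive means no clear call, values can overlap the other calls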;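 further: spot-positive cell cutoff set from DMSO-treated cells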
* hit, by the source's call; i = inactive; ? = inconclusive; . = no result shown; + = active, no number.

SMILES | MT stabilizer | Furin inhibitor | HSV replic up | b-catenin transl | Ins promoter up | Autophagy mod
COc1ccc(C2=Nn3c(nnc3-c3ccncc3)SC2)cc1OC | 5 | -8 | i | 5 | . | i
O=C1CC(c2ccccc2)CC2=C1CN(C1CCCCC1)CN2 (centres undefined) | 51* | -17 | i | -4 | -0.4 | i
N#CC1=C2SCC(O)(c3ccccc3)N2C(=O)CC1c1ccccc1F (centres undefined) | 47* | -3 | i | . | -0.02 | i
Cc1nc(Nc2ccc(Br)cc2Br)c([N+](=O)[O-])c(=O)[nH]1 | . | . | i | . | . | .
CCOc1cc(/C=C2/SC(=S)NC2=O)ccc1OC(=O)c1ccco1 | 2 | 7 | 4.6* | 0 | -0.17 | i
C/C(N)=C(/C#N)C(=O)CSc1cc(C)c2cc(C)cc(C)c2n1 | 3 | -24 | i | 0 | -0.05 | +
O=c1oc2ccccc2cc1-c1nnc(NCc2ccco2)s1 | 20* | -24 | i | . | -0.08 | i
COc1ccc2nc(N3C(=O)/C(=C/c4ccc(Cl)cc4)NC3=S)sc2c1 | 2 | 5 | i | 1 | 0.61 | +
C=CCNC(=O)C12CCC(C)(C(=O)[C@H]1Br)C2(C)C (some centres undefined) | . | -3 | i | 0 | 0.2 | .
COc1ccc(-c2[nH]ncc2CN(C)CCN2CCOCC2)cc1F | 4 | -15 | i | 3 | -0.24 | i
COc1ccc(C2C(C#N)=C(C)NC3=C2C(=O)c2ccccc23)cc1 (centres undefined) | 11 | -20 | i | 2 | . | i
CCc1ccc(/C=C2/C(=O)N(c3ccccc3)C(=S)N2CC(=O)OC)s1 | 4 | -7 | i | 1 | -0.52 | +
CC(C)c1ccc2c(c1)C1(NN=C(c3ccccc3)S1)C(=O)N2 (centres undefined) | 1 | 4 | i | 0 | . | +
COc1ccc(C(=O)/C=C2/Sc3cc4c(cc3N2C)OCO4)cc1 | 3 | -11 | i | 6 | -0.23 | i
CN(C)c1ccc(/C=C/C(O)=C2/C(=O)N(C)C3(C)CC2c2ccccc2O3)cc1 (centres undefined) | 4 | -33 | ? | 0 | . | i
COc1ccccc1/C=[N+](\[O-])C1SC(=S)N(C)C1(C)C (centres undefined) | . | -22 | i | 1 | -0.08 | .
COc1ccc(C(=O)/C(C#N)=N/Nc2ccc([N+](=O)[O-])cc2)cc1 | 12 | -21 | i | 20 | -2.1 | i
CC(=C/c1ccco1)/C=N/NC(=O)c1ccncc1 | . | -1 | i | 3 | . | .
COc1ccccc1N=C1SC(C(=O)Nc2cccc(Cl)c2Cl)C(N)=C1C(N)=O (centres undefined) | . | -5 | i | 62* | -0.8 | .
CCOc1cc(C)c(C(C)C)cc1S(=O)(=O)N1CC(C)OC(C)C1 (centres undefined) | 3 | -17 | i | . | . | i
CC(=O)Oc1ccc2ccccc2c1C(NC(=O)Cc1ccccc1)c1ccc(Cl)cc1 (centres undefined) | 2 | -8 | i | 0 | 0.95 | i
O=C(CCc1nc(-c2cccs2)no1)NCc1ccc(F)cc1Cl | 2 | -18 | i | . | -1.1 | +
COc1ccc(NS(=O)(=O)c2cc(OC)ccc2NC(=O)c2cc(C)oc2C)cc1 | 38* | -30 | i | 3 | . | i
COc1ccc(N(C(=O)c2ccco2)S(=O)(=O)c2cc(Cl)c(Cl)cc2Cl)cc1 | 33* | 1 | i | . | -0.32 | i
COc1ccc(NS(=O)(=O)c2cc(NC(=O)c3cccs3)ccc2N2CCOCC2)cc1 | 13* | -18 | i | -1 | . | i
SMILES | MT stabilizer | Furin inhibitor | HSV replic up | b-catenin transl | Ins promoter up | Autophagy mod
CCn1c(SCC(=O)N/N=C/c2c[nH]c3ccccc23)nnc1-c1ccc(C)cc1 | 4 | -16 | i | -3 | . | i
CCC(C)(C)NC(=O)COc1ccc(OCc2ccccc2)cc1 | 2 | -14 | i | -6 | . | i
O=[N+]([O-])c1ccc(N/N=C/c2cn(Cc3ccc(F)cc3)c3ccccc23)nc1 | 5 | -7 | . | 0 | . | +
COc1ccc(NC(=O)CCS(=O)(=O)c2ccccc2Cl)cc1S(=O)(=O)Nc1ccc(Cl)cc1 | 3 | -16 | i | 8 | -0.17 | i
CCCc1cc(C(=O)OC)c2ccccc2n1 | 2 | -22 | i | . | 0.1 | i
COc1ccc2c(c1)C(=O)N(c1ccccc1C)C(=O)C2(C)C | 19* | -22 | i | 0 | -0.57 | i

Bioassay records (PubChem)
